This is an account of results in publication PMC3712066 (Diabetes, 2013).

A short description of data set [1]: Ophthalmological examinations. The data set is classed as in vivo, Sprague-Dawley rats. Conditions: SST eye drops 10 mg/mL, 20 µL once daily; baseline and follow-up (days 7 and 13). The essentials:
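All animals had slit lamp biomicroscopy, indirect ophthalmoscopy and intraocular pressure measurement at baseline and on days 7 and 13 posttreatment. Groups were nondiabetic controls on vehicle, and STZ-diabetic (60 mg/kg i.v.) male Sprague-Dawley rats on once-daily drops of test compound (10 mg/mL) or 0.9% NaCl vehicle.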

Data set [2] deals with rats with streptozotocin-induced diabetes mellitus (STZ-DM). Nature of the data set: Electroretinography. It counts as in vivo, Sprague-Dawley rats. Conditions: diabetic rats, SST eye drops 10 mg/mL once daily; scotopic. The essentials: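 Scotopic ERG was recorded in both eyes before treatment and on day 14, after at least 1 h dark adaptation. Rats were under isoflurane with 0.5% proparacaine topically. b-wave amplitude and implicit time were measured to ISCEV definitions after scotopic flash (0 db). Animals were STZ-diabetic rats on daily 10 mg/mL drops or saline vehicle. Paired t test within group; means ± SD.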

Data set [3] shares this test system. As to the kind of experiment: Assessment of glial activation. It counts as in vivo, Sprague-Dawley rats. Conditions: dose-response; SST eye drops 0.5 mg/mL compared with 2 or 10 mg/mL. An outline of the steps: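 Male Sprague-Dawley rats made diabetic with STZ 60 mg/kg i.v. (glucose above 250 mg/dL). One drop daily for 14 days, plus one ~1 h before necropsy; saline vehicle; dose-response at 10, 2, 0.5 mg/mL. Paraffin retinal sections blocked in PBS/1% BSA/0.05% Triton X-100. Rabbit anti-GFAP 1:100, 36 h at 4C; Alexa Fluor 568 secondary. Scored 0–5 by GFAP extent, endfeet/GCL to ONL.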

Data set [4] has the same test system. Nature of the data set: Assessment of retinal apoptosis. It counts as in vivo, Sprague-Dawley rats. Conditions: TUNEL; SST eye drops 10 mg/mL once daily, 15 days.
Data set [5] deals with FasL, caspase-8, Bid, active caspase-3, BclxL. Nature of the data set: Proapoptotic and survival signaling in neuroretina. It counts as in vivo, Sprague-Dawley rats. Conditions: neuroretina of diabetic rats; SST eye drops 10 mg/mL; Western blot. An outline of the steps:
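Neuroretina protein extracts were Western blotted for FasL, caspase-8, Bid, Bim, BclxL and active caspase-3, with α-tubulin as loading control. Autoradiograms were quantified by scanning densitometry as arbitrary units, means ± SD. Tissue came from STZ-diabetic rats given daily 10 mg/mL drops or saline vehicle for 14 days, and from nondiabetic controls.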
(In general: A western blot detects proteins with antibodies after separation by electrophoresis.)

In data set [6] the test system is glutamate/aspartate transporter (GLAST). As to the kind of experiment: GLAST expression in retina. The data set is classed as in vivo, Sprague-Dawley rats. Conditions: diabetic rats treated with SST eye drops 10 mg/mL. An outline of the steps: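 GLAST mRNA by real-time PCR, normalized to β-actin (relative quantification). For protein, paraffin retinal sections were retrieved in 10 mmol/L sodium citrate pH 6.0 and blocked 1 h at room temperature in 2% BSA/0.05% Tween PBS. They were probed with anti-GLAST 1:200, then Alexa Fluor 488 anti-rabbit (1 h), with DAPI. Fluorescence intensity was quantified as for GFAP. Rats were STZ-diabetic on daily drops or saline.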

Data set [7] deals with AMPA-induced neurotoxicity. Conditions: intravitreal administration; cited from earlier work.

On to Somatostatin [SST], for which, in data set [1], the “differences in the cornea, pupil size, or intraocular pressure among groups” value is reported as “No significant differences”. Further, in data set [2], the “b-wave amplitude, day 14 vs day −1” value is “no reduction of b-wave amplitude was observed” and the “b-wave implicit time, day 14 vs day −1” value was “did not increase”. Besides, the “effect in preventing glial activation and apoptosis” value in data set [3] is recorded as “significantly lower than that obtained using either 2 or 10 mg/mL”. The “ratio of apoptosis in all retinal layers vs diabetic rats treated with placebo” value in data set [4] is on record as “significantly lower”. In addition, the BclxL expression result in data set [5] is listed as “greatly improved”. In addition, the “diabetes-induced downregulation of GLAST gene and protein expression” value in data set [6] is on record as “this downregulation was prevented”. Moreover, in data set [6] (immunofluorescence), the “GLAST protein levels in comparison with nondiabetic rats” value is “even increased”. Further, the “protection of the retina from AMPA-induced neurotoxicity” value in data set [7] is “protects the retina from AMPA-induced neurotoxicity”.
